In ChEMBL document CHEMBL4513216, “Probing the Open Global Health Chemical Diversity Library for Multistage-Active Starting Points for Next-Generation Antimalarials” (ACS Infect Dis, 2020) one finds cytotoxicity data, which are given here for 38 molecules.

The data set can be described thus: Toxicity liver stage against HepG2, at 10uM. The data set is classed as cell-based. The arrangement: test concentration 10 uM, cell line HepG2-A16-CD81EGFP. As to conditions: human, HepG2-A16-CD81EGFP cells; read-out: INHIBITION
In short, it runs like this:
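Uninfected HepG2-A16-CD81EGFP cells, 3 × 10^3 per well, 1536-well, plated on prespotted compound at 10 μM final, parasite-free screening media added to match infected plates; puromycin 10 μM positive, DMSO 0.5% negative; run in parallel with 48 h PbLuc assay at 37 °C, 5% CO2; viability by CellTiter-Glo luminescence, normalized to controls.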

For `COCCN(C)c1ccc(NCc2cscn2)nc1`, the cytotoxicity at 10 µM stood at 0.513%.

As for `Cn1cc(-c2cnc(-c3ccnn3C)nc2)cc1C(=O)N1CCCC1`, the cytotoxicity at 10 µM came to 4.55%.

For the molecule `Cc1nc2cc(CNC(=O)C3CC(=O)N(CCN(C)C)C3)ccc2n1C` (stereo not drawn), the cytotoxicity at 10 µM was -4.31%.

Take `Cc1ccc(C(=O)N2CCCC(C(=O)N3CCCCC3)C2)c(O)c1` (stereo not drawn): the cytotoxicity at 10 µM was -7.52%.

As to `O=C(c1cc2c(F)cccc2[nH]1)N1CCC(Nc2cccnn2)CC1`, the cytotoxicity at 10 µM was -19.3%.

As for `CCC(CC)c1cc(C(=O)N2CCN(C(C)C(N)=O)CC2)on1` (stereo not drawn), the cytotoxicity at 10 µM stood at 5.82%.

As to `COc1nn(C)c2c1CCCN(C(=O)c1cccc3cccnc13)C2`, the cytotoxicity at 10 µM is -104%.

As to `O=C(Cc1noc(C(=O)NCC2CC2)n1)Nc1cccc(C(F)(F)F)c1`, the cytotoxicity at 10 µM is 8.13%.

As to `O=C(c1cc(-c2cn[nH]c2)nc2ccc(F)cc12)N1CCSCC1`, the cytotoxicity at 10 µM is -0.0178%.

On to `Cc1ccc(C(NC(=O)CCCN2CCCCC2)C(=O)O)cc1` (stereo not drawn), for which the cytotoxicity at 10 µM was 2.87%.

Regarding `Cc1ccc(OCC(=O)N2C[C@@H]3CN(C)CCO[C@@H]3C2)cc1`, the cytotoxicity at 10 µM was -0.204%.

Consider `CCN(CC)CCNCc1cc(O)c2cc(C)ccc2n1`, for which the cytotoxicity at 10 µM came to 0.749%.

As to `Cc1ccc(CN2C[C@H]3CN(C(=O)c4ccno4)CCN3C2=O)cc1`, the cytotoxicity at 10 µM was -2.07%.

As to `Cc1ccc(OCc2occc2C(=O)N2CCOC(C(=O)O)C2)cc1` (stereo not drawn), the cytotoxicity at 10 µM was -2.14%.

As to `COCCCN(C)S(=O)(=O)c1ccc(Cl)cc1C#N`, the cytotoxicity at 10 µM was -38%.

Turning to `COc1cc(N2CCCC(c3nccn3Cc3cscn3)C2)nc(N)n1` (stereo not drawn), the cytotoxicity at 10 µM is -4.66%.

In the case of `COCCN1CCCC2(CCN(Cc3nnc(C4CC4)o3)C2)C1=O` (stereo not drawn), the cytotoxicity at 10 µM stood at 0.15%.

For the molecule `CC(C)N(CCNC(=O)c1n[nH]c2ccccc12)C(C)C`, the cytotoxicity at 10 µM is -42.8%.

With `Cc1cccc2c1cnn2CCCNC(=O)c1cnn(C)c1`, the cytotoxicity at 10 µM is 6.75%.

`CSCC[C@H](NC(C)=O)C(=O)N(C)Cc1ccc(-n2cccn2)cc1`: the cytotoxicity at 10 µM was -122%.

Regarding `CC(C)[C@H]1CN(Cc2nccn2C)C[C@@H]1NC(=O)COCC(N)=O`, the cytotoxicity at 10 µM is -0.0298%.

As to `O=C([C@@H]1COC[C@H]2CN(C3CCCC3)C[C@H]21)N1CCCO1`, the cytotoxicity at 10 µM was -0.262%.

As to `c1cc(COC[C@@]23CCC[C@@H]2CN(C2CCOCC2)C3)ccn1`, the cytotoxicity at 10 µM came out at 8.44%.

For the molecule `Cc1cccc(CN2CCC3(CCN(c4ncccn4)CC3)C2=O)c1`, the cytotoxicity at 10 µM came out at 5.32%.

For the molecule `CC(C)(C)c1cn2c(n1)C(CNCc1ccccn1)CCC2` (stereo not drawn), the cytotoxicity at 10 µM was -9.5%.

Take `COCCN1C[C@H]2CN(Cc3cccc(OC)c3)CCN2C1=O`: the cytotoxicity at 10 µM was 7.91%.

On to `Cn1c(CN2CCN(CC3CCCO3)CC2)nc2ccccc21` (stereo not drawn), for which the cytotoxicity at 10 µM was -25.1%.

As for `Cc1cnn(CC2CCCCN2C(=O)Cc2c(C)noc2C)c1` (stereo not drawn), the cytotoxicity at 10 µM is -0.807%.

`CNC(=O)[C@H]1C[C@H]2CN(C(=O)NC(C)C)C[C@@H]1O2`: the cytotoxicity at 10 µM was -99.8%.

For the molecule `CCSc1ccccc1C(=O)NCCN1CCC(c2cccs2)CC1`, the cytotoxicity at 10 µM is -7.98%.

On to `N#Cc1ncn(CCS(=O)(=O)c2ccc(Cl)cc2)n1`, for which the cytotoxicity at 10 µM was -6.74%.

As for `Cc1ccc(CN2C[C@@H]3CN(c4ncccn4)C[C@@H]3C2)cc1`, the cytotoxicity at 10 µM is -2.02%.

For `CN(Cc1ccncc1)C(=O)c1ccc2c(c1O)OC(C)(C)C2`, the cytotoxicity at 10 µM is 1.95%.

For the molecule `Cc1cc(C(=O)N2C[C@@H]3CCCO[C@@H]3[C@H](N3CCOCC3)C2)c(C)[nH]1`, the cytotoxicity at 10 µM stood at 4.5%.

In the case of `Cc1nc2n(n1)CC(NCc1nc(-c3ccccn3)no1)CC2` (stereo not drawn), the cytotoxicity at 10 µM is -12.4%.

With `COCCCNC(=O)C(C)(C)N(C)C1CCCC1`, the cytotoxicity at 10 µM is -51.3%.

For the molecule `CCCc1nc(CN2CCN(CC(O)c3ccccc3)CC2)no1` (stereo not drawn), the cytotoxicity at 10 µM was -2.89%.

For `CN(CC(=O)N1CCC(OCc2cccnc2)CC1)c1ccccc1`, the cytotoxicity at 10 µM was found to be 7.56%.
